Here are results for 20 molecules from ChEMBL document CHEMBL2069218, “Water-soluble pyrazolo[4,3-e][1,2,4]triazolo[1,5-c]pyrimidines as human A₃ adenosine receptor antagonists” (J Med Chem, 2012).

The nature of data set [1]: Solubility of the compound in water at pH 7.4. The format is physicochemical. In short, it runs like this: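 Hydrochloride salts, solubility measured in phosphate-buffered saline at pH 7.4.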
In another data set the target is T1, Adenosine receptor A1 (Homo sapiens, UniProt P30542).
T1 sequence (P30542 whole entry): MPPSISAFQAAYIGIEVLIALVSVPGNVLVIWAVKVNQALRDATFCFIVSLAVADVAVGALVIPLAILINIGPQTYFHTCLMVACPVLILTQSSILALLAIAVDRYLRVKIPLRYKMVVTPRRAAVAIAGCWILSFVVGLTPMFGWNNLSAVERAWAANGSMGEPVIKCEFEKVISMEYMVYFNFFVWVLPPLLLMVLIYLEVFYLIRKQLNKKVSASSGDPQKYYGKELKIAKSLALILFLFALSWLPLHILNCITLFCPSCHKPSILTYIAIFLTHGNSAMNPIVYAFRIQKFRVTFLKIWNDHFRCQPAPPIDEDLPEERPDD
As to the kind of experiment: Displacement of [3H]DPCPX from human adenosine A1 receptor expressed in CHO cells after 120 mins by scintillation counter. The format is cell-based. In short, it runs like this: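 Membranes from CHO cells expressing human A1 (50 μg protein), in 50 mM Tris-HCl pH 7.4, pretreated with adenosine deaminase 2 IU/mL. [³H]DPCPX 1 nM, 6–8 test concentrations, 120 min at 25 °C. Nonspecific binding with 1 μM DPCPX. GF/B filtration. Ki by Cheng–Prusoff.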
Background: Displacement assays read how much labelled ligand stays bound in the presence of the test substance.

The target of the next data set is T2, Adenosine receptor A2b (Homo sapiens, UniProt P29275).
T2 sequence (P29275 whole entry): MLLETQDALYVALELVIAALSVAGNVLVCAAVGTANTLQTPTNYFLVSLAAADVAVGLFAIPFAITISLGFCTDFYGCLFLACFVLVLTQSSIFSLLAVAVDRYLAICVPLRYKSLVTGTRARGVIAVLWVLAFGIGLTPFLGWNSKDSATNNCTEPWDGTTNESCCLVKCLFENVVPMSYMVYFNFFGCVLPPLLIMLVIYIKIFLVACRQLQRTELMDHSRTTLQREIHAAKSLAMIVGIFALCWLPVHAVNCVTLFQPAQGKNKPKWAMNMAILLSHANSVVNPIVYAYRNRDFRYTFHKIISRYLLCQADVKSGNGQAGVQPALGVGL
As to the kind of experiment: Antagonist activity at human adenosine A2B receptor expressed in CHO cells assessed as inhibition of NECA-induced cAMP production. The format is functional, cell-based. In short, it runs like this:
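Intact CHO cells (1 × 10⁶/assay) expressing human A2B, in buffer pH 7.4 with 2 IU/mL adenosine deaminase and Ro 20-1724. Preincubated 10 min at 37 °C. NECA 100 nM stimulus. Stopped with cold 6% TCA, ether-extracted, cAMP measured by competition protein binding with [³H]cAMP. IC50 from sigmoid nonlinear regression.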
On the technique in general: cAMP levels reflect the balance of adenylyl cyclase and phosphodiesterase activity.

Data set [2] deals with Adenosine receptors; A1 & A3 (Homo sapiens) (UniProt P30542+P0DMS8). As to the kind of experiment: Selectivity ratio of Ki for human adenosine A1 receptor to Ki for human adenosine A3 receptor.
Data set [3] deals with T3, Adenosine receptor A3 (Homo sapiens, UniProt P0DMS8).
T3 sequence (P0DMS8 whole entry): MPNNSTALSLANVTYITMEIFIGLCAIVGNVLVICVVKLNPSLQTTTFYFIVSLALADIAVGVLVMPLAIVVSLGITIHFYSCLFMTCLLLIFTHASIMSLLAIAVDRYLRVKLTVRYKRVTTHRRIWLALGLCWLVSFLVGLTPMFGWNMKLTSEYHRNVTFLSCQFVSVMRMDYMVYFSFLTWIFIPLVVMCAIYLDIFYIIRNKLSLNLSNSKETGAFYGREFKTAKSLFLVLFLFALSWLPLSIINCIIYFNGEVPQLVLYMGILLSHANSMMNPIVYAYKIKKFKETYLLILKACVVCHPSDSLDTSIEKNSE
As to the kind of experiment: Antagonist activity at human adenosine A3 receptor expressed in CHO cells assessed as forskolin/C1-IB-MECA-induced inhibition of cAMP production. The format is functional, cell-based. In outline:
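Intact CHO cells (1 × 10⁶/assay) expressing human A3, in buffer pH 7.4 with 2 IU/mL adenosine deaminase and Ro 20-1724. Preincubated 10 min at 37 °C. Forskolin 1 μM with Cl-IB-MECA 100 nM. Stopped with cold 6% TCA, cAMP measured by [³H]cAMP competition protein binding. IC50 by sigmoid nonlinear regression.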

A further data set has as its target Adenosine receptor A2a (Homo sapiens, UniProt P29274). As to the kind of experiment: Displacement of [3H]ZM241385 from human adenosine A2A receptor expressed in CHO cells after 60 mins by scintillation counter. The format is cell-based. In short, it runs like this: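 Membranes from CHO cells expressing human A2A (50 μg protein), in 50 mM Tris-HCl, 10 mM MgCl2, pH 7.4, adenosine deaminase pretreated. [³H]ZM241385 2 nM, 6–8 concentrations, 60 min at 4 °C. Nonspecific binding with 1 μM ZM241385. Filtration, scintillation counting. Ki by Cheng–Prusoff. 3–4 experiments in duplicate.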

The target of data set [4] is T3, Adenosine receptor A3. As to the kind of experiment: Displacement of [3H]MRE-3008-F20 from human adenosine A3 receptor expressed in CHO cells after 120 mins by scintillation counter. The format is cell-based.

Where only a bound is given, the exact number is not on record here.

Adenosine receptor A2a, sequence (P29274 whole entry): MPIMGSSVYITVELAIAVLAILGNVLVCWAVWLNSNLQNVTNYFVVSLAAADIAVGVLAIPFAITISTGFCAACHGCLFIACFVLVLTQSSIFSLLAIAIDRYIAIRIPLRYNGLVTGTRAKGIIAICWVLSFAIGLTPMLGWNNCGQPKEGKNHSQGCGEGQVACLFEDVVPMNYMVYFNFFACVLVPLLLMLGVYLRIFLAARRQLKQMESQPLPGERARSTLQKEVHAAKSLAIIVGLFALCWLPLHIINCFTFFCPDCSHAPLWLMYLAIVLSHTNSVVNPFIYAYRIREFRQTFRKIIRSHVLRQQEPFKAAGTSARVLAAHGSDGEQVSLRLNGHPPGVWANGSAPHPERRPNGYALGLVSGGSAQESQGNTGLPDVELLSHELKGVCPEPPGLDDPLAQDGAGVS

In data set [1], `CN1CCC(NC(=O)Nc2nc3nn(C)cc3c3nc(-c4ccco4)nn23)CC1.Cl` showed a solubility of 15000 µg/mL.
In the case of `Cl.Cn1cc2c(nc(NC(=O)NC3CCN(CC4CCCCC4)CC3)n3nc(-c4ccco4)nc23)n1`, the Ki at Adenosine receptor A1 was 3410 nM; on Adenosine receptor A2a, over 5000 nM; on Adenosine receptor A3 [4], 9.7 nM. The IC50 is over 5000 nM on Adenosine receptor A2b and 30 nM at Adenosine receptor A3 [3]. For the same molecule, in data set [2], the Ratio Ki was determined as 351. For the same molecule, the solubility in data set [1] was 8000 µg/mL.
`Cl.Cn1cc2c(nc(NC(=O)NC3CCN(Cc4ccc(F)cc4)CC3)n3nc(-c4ccco4)nc23)n1` displayed a solubility in data set [1] of 8000 µg/mL.
For the molecule `Cn1cc2c(nc(NC(=O)NC3CCN(C(=O)NCCCc4ccccc4)CC3)n3nc(-c4ccco4)nc23)n1`, the values for the inhibition constant (Ki) on Adenosine receptor A1, on Adenosine receptor A2a and on Adenosine receptor A3 [4] were 112 nM, 1640 nM and 14.5 nM, respectively. Besides, the IC50 is 1540 nM on Adenosine receptor A2b and 46 nM at Adenosine receptor A3 [3]. For the same molecule, the Ratio Ki in data set [2] is 7.7.
`C#CCN1CCC(NC(=O)Nc2nc3nn(C)cc3c3nc(-c4ccco4)nn23)CC1.Cl` registered a solubility in data set [1] of 8000 µg/mL.
The same measure, in the same setting: the result for `Cl.Cn1cc2c(nc(NC(=O)Nc3ccncc3)n3nc(-c4ccco4)nc23)n1` reads under 100 µg/mL.
As to `Cc1ccc(CN2CCC(NC(=O)Nc3nc4nn(C)cc4c4nc(-c5ccco5)nn34)CC2)cc1`, the Ki was 1480 nM on Adenosine receptor A1, over 5000 nM on Adenosine receptor A2a and 13.8 nM at Adenosine receptor A3 [4]. The half-inhibitory concentration (IC50) is over 5000 nM at Adenosine receptor A2b and 50 nM at Adenosine receptor A3 [3]. Further, the Ratio Ki in data set [2] was 107.
As for `C#CCN1CCC(NC(=O)Nc2nc3nn(C)cc3c3nc(-c4ccco4)nn23)CC1`, the results for the Ki on Adenosine receptor A1, at Adenosine receptor A2a and on Adenosine receptor A3 [4] were 802 nM, 789 nM and 25 nM, respectively. Besides, the values for the IC50 on Adenosine receptor A2b and at Adenosine receptor A3 [3] were over 5000 nM and 105 nM, respectively.
For `Cn1cc2c(nc(NC(=O)NC3CCN(C(=O)NC4CCCCCC4)CC3)n3nc(-c4ccco4)nc23)n1`, in that order: 805 nM, over 5000 nM, 7.7 nM, over 5000 nM and 26 nM.
As to `Cn1cc2c(nc(NC(=O)NC3CCN(Cc4cccnc4)CC3)n3nc(-c4ccco4)nc23)n1`, the figures for the Ki at Adenosine receptor A1, at Adenosine receptor A2a and at Adenosine receptor A3 [4] were 1330 nM, over 5000 nM and 44 nM, respectively. In addition, the IC50 on Adenosine receptor A2b is over 5000 nM; at Adenosine receptor A3 [3], 180 nM.
Turning to `Cn1cc2c(nc(NC(=O)NC3CCN(C(=O)NCc4ccc(Cl)cc4)CC3)n3nc(-c4ccco4)nc23)n1`, the inhibitory constant (Ki) stood at 614 nM on Adenosine receptor A1, 1140 nM at Adenosine receptor A2a and 25 nM on Adenosine receptor A3 [4]. For the same molecule, the IC50 at Adenosine receptor A2b stood at 505 nM; at Adenosine receptor A3 [3], 90 nM.
Regarding `Cn1cc2c(nc(NC(=O)NC3CCN(C(=O)NC4CCCCC4)CC3)n3nc(-c4ccco4)nc23)n1`, the results for the inhibition constant Ki on Adenosine receptor A1, on Adenosine receptor A2a and at Adenosine receptor A3 [4] were 761 nM, over 5000 nM and 13.7 nM, respectively. Further, the half-maximal inhibitory concentration (IC50) at Adenosine receptor A2b was over 5000 nM; on Adenosine receptor A3 [3] it was 44 nM.
Regarding `CCCN1CCC(NC(=O)Nc2nc3nn(C)cc3c3nc(-c4ccco4)nn23)CC1`, the Ki worked out at 2790 nM on Adenosine receptor A1, 1190 nM at Adenosine receptor A2a and 71 nM on Adenosine receptor A3 [4]. The half-maximal inhibitory concentration (IC50) at Adenosine receptor A2b is over 5000 nM; at Adenosine receptor A3 [3], 301 nM.
Regarding `CCOC(=O)CN1CCC(NC(=O)Nc2nc3nn(C)cc3c3nc(-c4ccco4)nn23)CC1`, the Ki at Adenosine receptor A1 came to 348 nM; on Adenosine receptor A2a, 1080 nM; at Adenosine receptor A3 [4], 12.2 nM. The concentration for half-maximal inhibition (IC50) on Adenosine receptor A2b is over 5000 nM; at Adenosine receptor A3 [3], 41 nM.
For `CN1CCN(C(=O)N2CCC(NC(=O)Nc3nc4nn(C)cc4c4nc(-c5ccco5)nn34)CC2)CC1`, in that order: 1120 nM, 1280 nM, 31 nM, 2140 nM and 120 nM.
`Cn1cc2c(nc(NC(=O)NC3CCN(Cc4ccc(C#N)cc4)CC3)n3nc(-c4ccco4)nc23)n1`: the Ki at Adenosine receptor A1 was determined as 166 nM; on Adenosine receptor A2a, 2220 nM; on Adenosine receptor A3 [4], 11.8 nM. Moreover, the IC50 was over 5000 nM at Adenosine receptor A2b and 40 nM at Adenosine receptor A3 [3]. The Ratio Ki in data set [2] was 14.
Regarding `COc1ccc(CN2CCC(NC(=O)Nc3nc4nn(C)cc4c4nc(-c5ccco5)nn34)CC2)cc1`, the inhibition constant (Ki) is 1160 nM on Adenosine receptor A1, over 5000 nM on Adenosine receptor A2a and 13.3 nM at Adenosine receptor A3 [4]. Further, the values for the IC50 on Adenosine receptor A2b and at Adenosine receptor A3 [3] were over 5000 nM and 45 nM, respectively. The Ratio Ki in data set [2] worked out at 87.
`Cn1cc2c(nc(NC(=O)NC3CCN(C(=O)NCCc4ccccc4)CC3)n3nc(-c4ccco4)nc23)n1`: the Ki on Adenosine receptor A1 was 182 nM; at Adenosine receptor A2a, 1840 nM; at Adenosine receptor A3 [4] it was 6.8 nM. The concentration for half-maximal inhibition (IC50) at Adenosine receptor A2b amounted to 1760 nM; at Adenosine receptor A3 [3], 23 nM.
For `CC(C)NC(=O)N1CCC(NC(=O)Nc2nc3nn(C)cc3c3nc(-c4ccco4)nn23)CC1`, in that order: 1320 nM, over 5000 nM, 9.8 nM, over 5000 nM and 34 nM.
As for `Cn1cc2c(nc(NC(=O)NC3CCN(Cc4ccc(Cl)cc4)CC3)n3nc(-c4ccco4)nc23)n1`, the inhibitory constant (Ki) at Adenosine receptor A1 is 724 nM; at Adenosine receptor A2a, over 5000 nM; at Adenosine receptor A3 [4] it was 26 nM. In addition, the IC50 at Adenosine receptor A2b was over 5000 nM; on Adenosine receptor A3 [3], 91 nM.

By solubility is commonly meant the concentration that dissolves in the medium under given conditions. Low readings indicate a poorly soluble substance, high ones a readily soluble substance. Broadly, the Ki is a dissociation constant, usually derived from enzyme kinetics or from competition with a known ligand. The term IC50 denotes the concentration needed to halve the response being measured.
